According to PubChem BioAssay AID504323 (Broad Institute, 2011):
Several values for one entry are separate records, joined by “and”; a condition that tells them apart may be missing. Equal entries are not always repeated. Activity calls are given as the source filed them.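 Rule for the calls: active = compounds lowering the viability signal whose fitted AC50 is no more than ten times their top tested dose; inconclusive = flat fit with a 30 to 70% drop, or poor fit; inactive = the rest.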

Legend:
[1] = toxicity in U2OS HRE-luc cells, zinc medium, dose response, cytotoxicity control for HIF pathway activator project, zinc-supplemented medium, dry powder (AID 504323); conditions: U2OS HRE-luciferase cells, viability toxicity, luminescence; at 38 µM (top of the series)
Method in brief: (§1)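 assay system = human U2OS osteosarcoma cells carrying a 3×HRE-luciferase reporter | input = 6,000 cells/well | doses = 8 points, 3-fold steps | schedule = 24 h attachment, then 24 h compound exposure at 37 °C | technique = CellTiter-Glo luminescence for cell viability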

[2] = system: U2OS HRE-luciferase cells, viability toxicity, luminescence; test: as above
Method in brief: as §1

| Compound | activity change, negative = toxicity [1] | AC50 [2] |
| --- | --- | --- |
| O=C(Nc1cnc2ccccc2c1)c1cc(-c2ccccc2)on1 | 5.21% (inactive) |  |
| O=C(NCCN1CCOCC1)c1cc(-c2ccccc2)on1 | 10.8% (inactive) |  |
| O=C(Nc1nc(-c2ccccc2)cs1)c1cc(-c2ccccc2)on1 | 7.74% (inactive) |  |
| O=C(NC1CCc2ccccc2C1)c1cc(-c2ccccc2)on1 (stereo not given) |  | > 38 µM (inactive) |
| Cn1c(-c2ccccc2)cnc1Nc1nc(-c2ccccn2)nnc1-c1ccccc1 |  | > 38 µM (inactive) |
| Cc1ccc(CNC(=O)c2cc(-c3ccccc3)on2)cc1 | -12.8% (inactive) |  |
| O=C(Nc1cn2ccccc2n1)c1cc(-c2ccccc2)on1 | 10.3% (inactive) |  |
| O=C(c1cc(-c2ccccc2)on1)N1CCC(CO)CC1 | 9.31% (inactive) |  |
| CN1CCN(C(=O)c2cc(-c3ccccc3)on2)CC1 | 2.31% (inactive) |  |
| O=C(NCC1CC1)c1cc(-c2ccccc2)on1 | 22.5% (inactive) |  |
| Cc1ccc(NC(=O)c2cc(-c3ccccc3)on2)cn1 | -11.1% (inactive) |  |
| Oc1ccc(CN2CCc3ccccc3C2)c2cccnc12 | -93.5% (inactive) and -0.278% (inactive) |  |
| OCCCNc1nc(-c2ccccn2)nnc1-c1ccccc1 | 17.6% (inactive) |  |
| c1ccc(-c2ccc(CNc3nc(-c4ccccn4)nnc3-c3ccccc3)cc2)cc1 | 7.11% (inactive) |  |
| O=C(c1cc(-c2ccccc2)on1)N1CCC(N2CCOCC2)CC1 | 2.52% (inactive) |  |
| c1ccc(-c2cnc(Nc3nc(-c4ccccn4)nnc3-c3ccccc3)s2)cc1 | 10.3% (inactive) |  |
| Cc1cccc(NC(=O)c2cc(-c3ccccc3)on2)n1 | 2.1% (inactive) |  |
| c1ccc(-c2nnc(-c3ccccn3)nc2Nc2cnc3ccccc3n2)cc1 |  | 10.1 µM |
| O=C(Nc1ncc(-c2ccccc2)o1)c1cc(-c2ccccc2)on1 | -2.78% (inactive) |  |
| O=C(NCCCn1ccnc1)c1cc(-c2ccccc2)on1 | -5.48% (inactive) |  |

| Compound | activity change, negative = toxicity [1] | AC50 [2] |
| --- | --- | --- |
| O=C(Nc1ncc2ccccc2n1)c1cc(-c2ccccc2)on1 | -15.3% (inactive) |  |
| O=C(Nc1nc2ccccc2s1)c1cc(-c2ccccc2)on1 | 18.7% (inactive) |  |
| Cn1c(NC(=O)c2cc(-c3ccccc3)on2)nc2ccccc21 | 16% (inactive) |  |
| c1ccc(-c2nnc(-c3ccccn3)nc2N2CCC(C3CCCCC3)C2)cc1 (stereo not given) | 25.2% (inactive) |  |
| C=CCNc1nc(-c2ccccn2)nnc1-c1ccccc1 | 29% (inactive) |  |
| c1ccc(CNc2nc(-c3ccccn3)nnc2-c2ccccc2)cc1 | 11.5% (inactive) |  |
| c1ccc(-c2nnc(-c3ccccn3)nc2N2CCN(c3ccncc3)CC2)cc1 | 16.2% (inactive) |  |
| c1ccc(CCNc2nc(-c3ccccn3)nnc2-c2ccccc2)cc1 | -7.93% (inactive) |  |
| c1ccc(-c2csc(Nc3nc(-c4ccccn4)nnc3-c3ccccc3)n2)cc1 | -2.4% (inactive) |  |
| Cc1ccc(CNc2nc(-c3ccccn3)nnc2-c2ccccc2)cc1 | 4.61% (inactive) |  |
| O=C(NCCN1CCCCC1)c1cc(-c2ccccc2)on1 | 14.1% (inactive) |  |
| Cc1cccc(CNc2nc(-c3ccccn3)nnc2-c2ccccc2)c1 | -2.48% (inactive) |  |
| O=C(c1cc(-c2ccccc2)on1)N1CCN(c2ccncc2)CC1 | -1.95% (inactive) |  |
| c1ccc(-c2nnc(-c3ccccn3)nc2NCC2CC2)cc1 | 20.9% (inactive) |  |
| Cc1cccc(Nc2nc(-c3ccccn3)nnc2-c2ccccc2)n1 | -13.3% (inactive) |  |
| O=C(Nc1ccc2ccccc2n1)c1cc(-c2ccccc2)on1 | 16.8% (inactive) |  |
| c1ccc(-c2nnc(-c3ccccn3)nc2NCc2cccnc2)cc1 | 30.2% (inactive) |  |
| CC(C)(C)OC(=O)N1CCN(Cc2ccc(O)c3ncccc23)CC1 | 6.73% (inactive) |  |
| Oc1ccc(CNC2CCc3ccccc32)c2cccnc12 (stereo not given) | -6.14% (inactive) |  |
| COc1ccc(CNc2nc(-c3ccccn3)nnc2-c2ccccc2)cc1 | 1.65% (inactive) |  |
